Screening data (PubChem BioAssay)
Only some compounds are listed: those with a hit (about 2% of all), similar ones and a draw of the others.
M1 antag: antagonists of human M1 muscarinic receptor; P11229; CHO-K1 hM1, Fluo-8 calcium fluorescence, ACh EC80 antagonist; inhibition, % at 3 µM; 360,000 compounds, 1.3% hits; AID 588852;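 active means percent inhibition above its own plate's cutoff, namely the mean of that plate's compound wells plus 3 SD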;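 further: peak over basal fluorescence ratio during 140 s after agonist addition; 0% = ACh EC80 plus DMSO and 100% = DMSO alone without agonist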
M1 PAM: potentiates human M1 receptor response to acetylcholine; AID 588819; activation, % at 3 µM; CHO-K1 hM1, Fluo-8 calcium fluorescence, ACh EC20; 0% = ACh EC20, 100% = maximal ACh; P11229; 360,000 compounds, 0.088% hits; in the data active means activation above about 19%, passing the limit was not always enough
M5 PAM: potentiates acetylcholine response at human M5 receptor; P08912; 360,000 compounds, 0.3% hits; activation, % at 3 µM; CHO-K1 hM5, Fluo-8 calcium, ACh EC20 PAM; 0% = ACh EC20, 100% = ACh EC100;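 active means activation above the run cutoff, the mean activation of all test compounds plus 3 SD, cut at about 18% in these data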
Target sequence (P08912 whole entry, looked up): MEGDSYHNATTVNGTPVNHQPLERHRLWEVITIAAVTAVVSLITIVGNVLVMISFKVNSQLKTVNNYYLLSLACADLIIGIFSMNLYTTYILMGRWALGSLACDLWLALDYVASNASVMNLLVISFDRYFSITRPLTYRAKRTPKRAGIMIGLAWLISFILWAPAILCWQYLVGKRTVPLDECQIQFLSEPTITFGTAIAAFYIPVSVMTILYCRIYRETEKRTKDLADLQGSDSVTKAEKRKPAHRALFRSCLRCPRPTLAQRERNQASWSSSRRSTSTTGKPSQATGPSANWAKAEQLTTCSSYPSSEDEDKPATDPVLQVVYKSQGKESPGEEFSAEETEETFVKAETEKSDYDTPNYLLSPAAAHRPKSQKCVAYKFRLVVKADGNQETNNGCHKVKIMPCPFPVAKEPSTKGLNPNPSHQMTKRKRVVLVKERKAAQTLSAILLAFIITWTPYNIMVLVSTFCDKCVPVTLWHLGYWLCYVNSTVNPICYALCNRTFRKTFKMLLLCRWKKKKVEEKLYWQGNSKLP
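Assay system: CHO-K1 hM5 cells / Incubation: Fluo-8 loading 80 min at 37 °C plus 30 min room temperature / Technique: Fluo-8 calcium dye fluorescence, kinetic read / Repeats: single replicate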
M5 antag: blocks acetylcholine activation of human M5 receptor. CHO-hM5 cells, Fluo-8 calcium fluorescence, ACh EC80. P08912. AID 624040. inhibition, % at 3 µM. 360,000 compounds, 0.59% hits;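 active means inhibition above a per-plate cutoff, the mean of that plate's test compounds plus 3 SD, cut at about 27% in these data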;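 further: 0% = acetylcholine EC80 with DMSO and 100% = DMSO without agonist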
CHRM1 agonist: agonists of human M1 muscarinic receptor; P11229; CHO-K1 hM1, Fluo-8 calcium fluorescence, agonist mode; 0% DMSO, 100% acetylcholine EC100; activation, % at 3 µM; 360,000 compounds, 0.33% hits;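 active means activation above the run's mean compound activation plus 3 SD, cut at about 16% in these data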;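 further: peak over basal fluorescence ratio within a 140 s kinetic read after compound addition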
CHRM5 agonist: agonists of human muscarinic M5 receptor (CHRM5); CHO-K1 hM5 cells, Fluo-8 calcium fluorescence; 0% DMSO wells, 100% maximal acetylcholine response; activation, % at 3 µM; 360,000 compounds, 0.19% hits;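 active means activation above the run's mean over test compounds plus 3 SD, cut at about 23% in these data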;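 further: signal is peak over basal fluorescence ratio across the kinetic read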
The depositor's hits bear a star; nt = not tested or not shown.

SMILES	M1 antag	M1 PAM	M5 PAM	M5 antag	CHRM1 agonist	CHRM5 agonist
Cc1c(Cl)c(=O)oc2cc(OCC(=O)NCc3cccs3)ccc12	-6.4	9.1	21.4*	-27.8	-8.8	0.5
O=C(O)CCCC(=O)Nc1nc(-c2ccc(F)cc2)cs1	-11.9	5.4	-0.6	-0.6	-2.0	-1.1
CCOC(=O)N1CCC(NC(=O)C2CCN(C(=O)c3cc4oc(C)cc4n3Cc3c(F)cccc3Cl)CC2)CC1	-6.7	10.7	-5.5	7.5	31.8*	-4.9
COc1cccc(-c2cc(C(=O)N3CCN(C(=O)c4ccco4)CC3)[nH]n2)c1	-19.0	10.8	5.2	-4.7	1.0	0.6
Cc1c(S(=O)(=O)Nc2ccc(Br)cc2)c(=O)n(C)c(=O)n1C	30.2*	-15.0	-17.4	22.5	-4.1	2.7
Cc1nc2nc(C(F)(F)F)[nH]c2nc1C	-7.4	5.2	0.8	10.2	-3.0	3.2
CN1CCC(=C(c2ccccc2)c2ccc(Br)cc2)CC1	53.7*	-14.2	-34.5	29.5*	11.0	-14.9
CCOC(=O)C1CCCN(Cc2nc(Cc3cccc(F)c3)no2)C1 (stereo not given)	-3.0	-7.7	4.9	0.5	33.1*	13.8
COc1ccccc1C(=O)NNC(=S)NC(=O)c1sc2ccccc2c1Cl	-0.4	-5.0	1.6	3.1	22.2*	1.6
CCC(=O)c1ccc(OCC(=O)Nc2nc(-c3cccnc3)cs2)cc1	26.9*	-9.8	-24.3	13.6	-1.2	5.1
Cc1cc(C)cc(NC(=O)COC(=O)Cc2ccccc2F)c1	4.9	-2.9	-6.8	4.3	-6.8	-7.3
CNC(=O)c1cc(Oc2ccc(NC(=O)Nc3ccc(Cl)c(C(F)(F)F)c3)cc2)ccn1	32.3	-16.6	-31.5	29.6*	-0.7	3.0
CCn1c(SCC(=O)Nc2ccccc2)nc2c1c(=O)n(C)c(=O)n2C	2.3	-1.9	18.3*	1.4	1.3	2.2
O=C(Nc1ccccc1)Nc1cc([N+](=O)[O-])ccc1F	11.6	-9.1	-14.3	4.5	1.5	6.2
CCN(CC)CC#CCC(C)(c1ccccc1)c1ccccc1	72.3*	-20.5	-21.4	16.8	-5.0	-11.8
Cc1c(C(=O)NCCC2=CCCCC2)oc2ccc(S(=O)(=O)N3CCOCC3)cc12	42.3*	-13.6	-23.0	27.8*	3.0	2.6
CC1(C(=O)NS(=O)(=O)c2cccc(OC(F)F)c2)CCN1C(=O)CC(c1ccccc1)c1ccccc1 (stereo not given)	-10.2	3.3	5.5	-10.9	-1.1	-0.2
Cc1ccc(OC(C)C(=O)Nc2ccc(S(=O)(=O)N3CCOCC3)cc2)cc1 (stereo not given)	1.4	5.3	-6.2	11.4	22.0*	17.9
COC(C(=O)Nc1ccc(S(=O)(=O)Nc2ccc(F)cc2)cc1)c1ccccc1 (stereo not given)	2.8	6.8	-0.3	-0.1	18.3*	19.9
Cc1ccc(C(=O)Nc2nc(C(N)Cc3ccc(C(F)(F)F)cc3)cs2)cc1 (stereo not given)	6.9	3.3	4.7	9.5	9.2	6.0
CN1CCN(CCC(=O)N2c3ccccc3Sc3ccc(C(F)(F)F)cc32)CC1	41.7*	-24.5	-19.1	10.6	-6.7	-6.0
COc1ccc(Cc2c(C3CCCCC3)nc3c(C)cc(Br)cn23)c(C)c1	19.9	-22.3	-4.2	9.7	-7.1	-7.5
O=C(CN1C(=O)COc2ccccc21)NCCN1CCC(Cc2ccccc2)CC1	29.7*	-19.8	-15.6	10.2	-3.0	-4.8
Cn1c(=O)[nH]c(=O)c2c1nc(N1CCN(Cc3ccccc3)CC1)n2CCCc1ccccc1	2.4	3.5	-7.6	2.3	-8.4	-0.7
CCN1CCN(c2ccc(NC(=O)COc3ccccc3Cl)cc2)CC1	31.7*	-15.4	-7.3	0.2	-5.0	-7.8
SMILES	M1 antag	M1 PAM	M5 PAM	M5 antag	CHRM1 agonist	CHRM5 agonist
CCOc1ccc(NC(=O)C(C)NS(=O)(=O)c2ccc(NC(C)=O)cc2)cc1 (stereo not given)	1.9	4.6	-0.4	-2.6	-4.5	1.8
O=C1c2cccc3c([N+](=O)[O-])ccc(c23)C(=O)N1c1ccccn1	20.1	-3.1	-4.4	27.9*	-4.7	-7.1
COc1cc(-c2noc(C)c2-c2ccc(N(C)C)nc2)cc(OC)c1OC	20.2	-12.3	-11.6	12.0	34.0*	36.1*
CCOC(=O)c1sc(=S)n(-c2ccccc2Cl)c1SC	100.4*	-32.3	-26.5	22.8	-11.5	-7.5
CN(Cc1ccccc1)C(=O)c1ccc(NC(=O)Cc2ccc([N+](=O)[O-])cc2)cc1	11.0	1.3	13.7	2.0	4.4	25.6*
O=C(C=Cc1ccco1)c1ccc2ccccc2c1	-6.0	4.0	3.7	5.7	-1.9	2.5
O=C(CN1C(=O)NC2(CCSC2)C1=O)NCc1ccccc1 (stereo not given)	-13.9	10.6	4.6	6.9	-3.1	-0.7
CC(C)C[C@H]1CNC(=S)N1CC1CCN(CCCCc2ccccc2)CC1	51.7*	-30.0	-16.0	6.3	-11.0	-3.6
Cc1cc(/C=N/n2cnnc2)c(C)n1-c1ccc(OCc2ccccc2F)cc1	45.5*	-27.4	-21.0	29.3*	-8.9	-0.5
Cc1ccccc1C(=O)NNC(=S)NC(=O)c1ccccc1	13.4	-17.6	-16.7	7.5	63.1*	23.1
Cc1ccc2nc(-c3ccc(Cl)cc3)c(Cc3cccc(Cl)c3)n2c1	nt	nt	-19.5	1.0	nt	-5.7
Cc1cc(C)cc(NC(=O)c2nnn(Cc3cc(C)ccc3C)c2N)c1	6.2	-3.0	-5.2	16.5	26.1*	28.1*
CC(C)(CO)NCC(O)COc1ccc2c(c1)CCC2 (stereo not given)	-7.5	12.2	4.6	1.6	-9.5	-1.8
CN(C)CCCN(C(=O)c1ccco1)c1nc2c(F)cc(F)cc2s1	2.9	2.0	2.8	4.0	7.1	-2.5
O=C1OC(c2cccc3c(F)cccc23)c2ccccc21 (stereo not given)	-2.1	-3.2	-0.2	-3.4	-2.8	0.2
OC(c1ccc(F)c(F)c1)c1nc(-c2cccc(F)c2)cs1 (stereo not given)	-3.4	-2.4	2.3	-5.9	-4.7	-1.1
CC(C)(C)CC(=O)Nc1ccc(S(=O)(=O)N2CCCC2)cc1	-5.2	5.4	-1.6	-0.6	-1.5	0.2
